This is an account of results in ChEMBL document CHEMBL1139315, “Search for new pharmacophores for antimalarial activity. Part II: synthesis and antimalarial activity of new 6-ureido-4-anilinoquinazolines” (Bioorg Med Chem, 2009).

Values after ≈ are worked out from the molar mass of the structure shown.

In test [1] the test system is Plasmodium falciparum. In words: Antimalarial activity as schizonticidal activity after 48 hrs against chloroquine-sensitive Plasmodium falciparum 3D7. Format: functional. Conditions: 3D7, 48 h. A digest of the protocol: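 3D7 ring stages synchronized with 5% sorbitol; 3% cell suspension at 1% parasitaemia added to duplicate wells of diluted compound (DMSO stock 5 mg/mL, diluted in RPMI). Incubated at 37 °C under CO2 for more than 40 h. Giemsa-stained thin smears counted by light microscopy; MIC = lowest concentration giving 100% inhibition of schizont maturation against untreated control.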

Another test has as its system Plasmodium yoelii. In words: Antimalarial activity as reduced parasitaemia against chloroquine-resistant Plasmodium yoelii infected Swiss mice (Mus musculus) at 100 mg/kg peroral dose for 4 days. The note with it: route oral. Also on record: scale not given: the % may be the effect or the level left. The format is functional.
In test [2] the test system is Plasmodium yoelii nigeriensis. In words: Antimalarial activity as reduced parasitaemia against Plasmodium yoelii nigeriensis MDR infected Swiss mice (Mus musculus) at 100 mg/kg peroral dose […]. Also on record: scale not given: the % may be the effect or the level left. The note with it: route oral. The format is functional. A digest of the protocol:
(§1)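 Swiss mice (25 g, either sex), five per group, infected with 1 × 10^6 parasitized cells on day 0. Aqueous suspension given orally from day 0 to day 4; vehicle-only group as control. Parasitaemia read from tail-vein thin blood smears, reported as mean % parasitaemia on day 4 and day 7.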

Test [3] deals with Plasmodium falciparum. In words: Antimalarial activity after 72 hrs against chloroquine-sensitive Plasmodium falciparum 3D7 infected erythrocytes by MSF assay. Conditions: 3D7, 72 h. Format: functional, organism-based. A digest of the protocol: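 P. falciparum 3D7 kept in RPMI with gentamicin 40 µg/mL, Fungizone 0.25 µg/mL and 10% FBS (pH 7.2) at 37 °C under CO2. Twofold serial dilutions over seven concentrations, top 10–500 ng/mL, duplicate wells; 2.5% haematocrit, 0.5% parasitaemia; 72 h. SYBR Green I in lysis buffer (Tris pH 7.5, EDTA, saponin, Triton X-100), 1 h at room temperature, fluorescence read; IC50 by logit regression.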

A short description of test [4]: Selectivity index, ratio of CC50 for african green monkey (Cercopithecus aethiops) Vero C1008 cells to IC50 for chloroquine-sensitive Plasmodium falciparum 3D7. Format: functional. A digest of the protocol:
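Vero C1008 cells exposed to serially diluted compound, highest 100 µg/mL, for 72 h; MTT read-out; CC50 = concentration killing 50% of cells. SI = CC50/IC50, with IC50 from the SYBR Green I assay on 3D7.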

The subject of test [5] is Plasmodium yoelii nigeriensis. Briefly: Antimalarial activity as reduced parasitaemia against Plasmodium yoelii nigeriensis MDR infected Swiss mice (Mus musculus) at 100 mg/kg peroral dose for 4 days. Format: functional. Also on record: scale not given: the % may be the effect or the level left. The note with it: route oral. The method in brief:
as §1

The term MIC denotes the least concentration at which growth counts as inhibited. `COc1ccc(Nc2ncnc3ccc(NC(=O)Nc4cccc(C(C)=O)c4)cc23)cc1OC` had an MIC against Plasmodium falciparum [1] of 10 µg/mL (≈ 21.9 µM).
`O=C(Nc1ccc(Cl)cc1)Nc1ccc2ncnc(Nc3ccc(F)cc3)c2c1` showed an MIC with Plasmodium falciparum [1] of 0.5 µg/mL (≈ 1.23 µM). The figures for the Activity (with Plasmodium yoelii; in test [2]) were 1.18% and 9.38%, respectively.
As to `Cc1ccc(NC(=O)Nc2ccc3ncnc(Nc4ccc(F)cc4)c3c2)cc1Cl`, the MIC with Plasmodium falciparum [1] amounted to 0.5 µg/mL (≈ 1.19 µM). The Activity with Plasmodium yoelii is listed as 2.8%; in test [2], 4.06%.
In the case of `COc1cccc(Nc2ncnc3ccc(NC(=O)Nc4cccc(C(C)=O)c4)cc23)c1`, in the test with Plasmodium falciparum [1], the minimum inhibitory concentration (MIC) worked out at 10 µg/mL (≈ 23.4 µM).
`O=C(Nc1ccc(Br)cc1)Nc1ccc2ncnc(Nc3ccc(F)cc3)c2c1` showed an MIC in the test with Plasmodium falciparum [1] of 10 µg/mL (≈ 22.1 µM).
Still for that read-out and setting: in the case of `O=C(Nc1cc(Cl)cc(Cl)c1)Nc1ccc2ncnc(Nc3cccc(C(F)(F)F)c3)c2c1` it was 10 µg/mL (≈ 20.3 µM).
As usually defined, the IC50 is the concentration at which inhibition is half-maximal. Regarding `O=C(Nc1ccc(Cl)c(C(F)(F)F)c1)Nc1ccc2ncnc(Nc3cccc(C(F)(F)F)c3)c2c1`, in the test with Plasmodium falciparum [1], 0.25 µg/mL (≈ 0.475 µM) was the least that counted as inhibitory (MIC). Besides, in the test with Plasmodium falciparum [3], inhibition was half-maximal at 0.0023 µg/mL (≈ 0.00437 µM) (IC50). The “Ratio CC50/IC50” value in test [4] was determined as 1194. Besides, the Activity turned out to be 10% in test [5] and 30.5% in test [2].
In turn, `COc1cccc(Nc2ncnc3ccc(NC(=O)Nc4cccc(C#N)c4)cc23)c1` gave an MIC against Plasmodium falciparum [1] of 10 µg/mL (≈ 24.4 µM).
The same measure, in the same setting: in the case of `COc1cccc(Nc2ncnc3ccc(NC(=O)Nc4ccc(C)c(Cl)c4)cc23)c1` it was 0.5 µg/mL (≈ 1.15 µM); in that of `Cc1ccc(NC(=O)Nc2ccc3ncnc(Nc4cccc(C(F)(F)F)c4)c3c2)cc1Cl`, 10 µg/mL (≈ 21.2 µM).
`O=C(Nc1ccc(Cl)c(Cl)c1)Nc1ccc2ncnc(Nc3cccc(C(F)(F)F)c3)c2c1` displayed a minimal inhibitory concentration (MIC) with Plasmodium falciparum [1] of 0.25 µg/mL (≈ 0.508 µM). The midpoint of inhibition in the test with Plasmodium falciparum [3], the IC50, lay at 0.013 µg/mL (≈ 0.0264 µM). For the same compound, the “Ratio CC50/IC50” value in test [4] is on record as 69.
In the test on Plasmodium falciparum [1], `Cc1ccc(Nc2ncnc3ccc(NC(=O)Nc4ccc(Br)cc4)cc23)cc1` gave an MIC of 1 µg/mL (≈ 2.23 µM).
With `N#Cc1cccc(NC(=O)Nc2ccc3ncnc(Nc4cccc(C(F)(F)F)c4)c3c2)c1`, the MIC against Plasmodium falciparum [1] was 1 µg/mL (≈ 2.23 µM).
In the case of `O=C(Nc1ccc(Cl)cc1)Nc1ccc2ncnc(Nc3cccc(C(F)(F)F)c3)c2c1`, the MIC in the test with Plasmodium falciparum [1] is 0.25 µg/mL (≈ 0.546 µM). The same compound gave an IC50 in the test with Plasmodium falciparum [3] of 0.0674 µg/mL (≈ 0.147 µM). Moreover, the “Ratio CC50/IC50” value in test [4] turned out to be 35.9.
Turning to `O=C(Nc1ccc(Cl)c(Cl)c1)Nc1ccc2ncnc(Nc3ccc(Cl)cc3)c2c1`, in the test with Plasmodium falciparum [1], inhibition of growth (MIC) required 0.5 µg/mL (≈ 1.09 µM).
In the test on Plasmodium falciparum [1], `O=C(Nc1ccc(Cl)c(Cl)c1)Nc1ccc2ncnc(Nc3cccc(F)c3)c2c1` returned an MIC of 0.25 µg/mL (≈ 0.565 µM). Besides, the IC50 in the test on Plasmodium falciparum [3] is 0.0245 µg/mL (≈ 0.0554 µM). Moreover, the “Ratio CC50/IC50” value in test [4] is listed as 221.5.
`O=C(Nc1ccc(Cl)c(C(F)(F)F)c1)Nc1ccc2ncnc(Nc3cccc(F)c3)c2c1` yielded an MIC against Plasmodium falciparum [1] of 0.5 µg/mL (≈ 1.05 µM). Moreover, the Activity in test [5] is 22%; in test [2], 14.5%.
In turn, `CC(=O)c1cccc(NC(=O)Nc2ccc3ncnc(Nc4ccc(C)cc4)c3c2)c1` displayed an MIC against Plasmodium falciparum [1] of 2 µg/mL (≈ 4.86 µM).
With `COc1ccc(Nc2ncnc3ccc(NC(=O)Nc4ccc(Br)cc4)cc23)cc1OC`, in the test with Plasmodium falciparum [1], inhibition of growth (MIC) required 0.5 µg/mL (≈ 1.01 µM). Moreover, the results for the Activity in test [5] and in test [2] were 26.3% and 26.5%, respectively.
Regarding `COc1ccc(Nc2ncnc3ccc(NC(=O)Nc4ccc(C)c(Cl)c4)cc23)cc1OC`, it took 0.25 µg/mL (≈ 0.539 µM) to inhibit growth in the test with Plasmodium falciparum [1] (MIC). Moreover, inhibition in the test on Plasmodium falciparum [3] was half-maximal at 0.0223 µg/mL (≈ 0.0481 µM) (IC50). The “Ratio CC50/IC50” value in test [4] is recorded as 449.
On to `COc1ccc(Nc2ncnc3ccc(NC(=O)Nc4cc(Cl)cc(Cl)c4)cc23)cc1OC`, for which, in the test with Plasmodium falciparum [1], the minimal inhibitory concentration (MIC) was determined as 0.25 µg/mL (≈ 0.516 µM). The same compound displayed an IC50 with Plasmodium falciparum [3] of 0.0832 µg/mL (≈ 0.172 µM). Moreover, the “Ratio CC50/IC50” value in test [4] came out at 36.1. Also, the figures for the Activity in test [5] and in test [2] were 23.7% and 10.75%, respectively.
In the test with Plasmodium falciparum [1], `COc1ccc(Nc2ncnc3ccc(NC(=O)Nc4ccc(Cl)cc4)cc23)cc1OC` yielded an MIC of 0.5 µg/mL (≈ 1.11 µM).
`COc1ccc(Nc2ncnc3ccc(NC(=O)Nc4ccc(Cl)c(Cl)c4)cc23)cc1`: the MIC against Plasmodium falciparum [1] is 2 µg/mL (≈ 4.4 µM).
For `COc1ccc(Nc2ncnc3ccc(NC(=O)Nc4ccc(C(C)=O)cc4)cc23)cc1`, it took 2 µg/mL (≈ 4.68 µM) to inhibit growth in the test with Plasmodium falciparum [1] (MIC).
As for `N#Cc1cccc(NC(=O)Nc2ccc3ncnc(Nc4cccc(Cl)c4)c3c2)c1`, the minimum inhibitory concentration (MIC) against Plasmodium falciparum [1] worked out at 0.5 µg/mL (≈ 1.21 µM).
On the same count and under the same terms, the result for `O=C(Nc1ccc(Cl)c(Cl)c1)Nc1ccc2ncnc(Nc3cccc(Cl)c3)c2c1` reads 0.5 µg/mL (≈ 1.09 µM).
Consider `O=C(Nc1ccc(Br)cc1)Nc1ccc2ncnc(Nc3ccccc3)c2c1`, for which the MIC in the test on Plasmodium falciparum [1] turned out to be 0.25 µg/mL (≈ 0.576 µM). For the same compound, the IC50 in the test with Plasmodium falciparum [3] is 0.173 µg/mL (≈ 0.399 µM). In test [4], the “Ratio CC50/IC50” value came out at 132.5.
Turning to `O=C(Nc1ccc(Cl)cc1)Nc1ccc2ncnc(Nc3ccccc3)c2c1`, in the test on Plasmodium falciparum [1], the MIC was 1 µg/mL (≈ 2.57 µM).
`COc1ccc(Nc2ncnc3ccc(NC(=O)Nc4cccc(C#N)c4)cc23)cc1` had an MIC in the test with Plasmodium falciparum [1] of 2 µg/mL (≈ 4.87 µM).
As for `Cc1ccc(Nc2ncnc3ccc(NC(=O)Nc4cccc(C#N)c4)cc23)cc1`, the MIC with Plasmodium falciparum [1] worked out at 10 µg/mL (≈ 25.4 µM).
